Measured values: PubChem BioAssay
Records with an inconclusive call do not appear.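 The calls were made as follows, unless noted: active = viability increase at or above a cutoff of the median across tested compounds plus 3 SD (cut at about 8.5% in these data, passing the limit was not always enough); inconclusive = some gains above the cutoff, reason not given; inactive = the rest.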

Assays:
[1] = S. cerevisiae growth inhibition in permissive medium (OD615), pilot counter-assay for S. cerevisiae lifespan shortening project, permissive growth control (AID 705;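 active = growth inhibition above 25% in both replicates, a cutoff set 3 SD above the mean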); conditions: OD615, 24 h, at 10 µM, active compounds read high
How it was run: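 Test system: Saccharomyces cerevisiae strain carrying genetically modified DeaD replicative-lifespan system; buffer or medium: SC raffinose/galactose permissive medium; dosing: one dose 10 µM, DMSO 0.25% final; times: 24 h exposure, 30 °C; measured by: OD at 615 nm; read-out basis: growth inhibition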

[2] = S. cerevisiae growth inhibition in restrictive medium, OD615, pilot screen, restrictive growth control, yeast lifespan reduction project (AID 706;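 active = growth inhibition above a set limit, 3 SD over mean compound inhibition, in both replicates, cut at about 43% in these data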;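 also: modified DeaD lifespan yeast strain shifted to restrictive glucose medium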); conditions: OD615, 48 h, at 10 µM, active compounds read high
How it was run: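 material = engineered S. cerevisiae DeaD strain | buffer or medium = glucose-based CSMM-D restrictive medium | dosing = one concentration, 10 µM final, 0.25% DMSO | schedule = 4 h pre-growth plus 48 h compound exposure, 30 °C | detection = OD615 absorbance reading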

[3] = doxorubicin toxicity protection in MRP-1 cells – H69AR cells, CellTiter-Glo, duplicate, MRP-1 activator project, pilot screen (AID 807); conditions: H69AR viability with doxorubicin, CellTiter-Glo luminescence; at 10 µM; active compounds read high;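 also: compound pretreatment 18-22 h then 72 h combined with doxorubicin; 0% = doxorubicin alone and 100% = vehicle without doxorubicin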
[4] = viability of HCT116 without oncogenic beta-catenin – human colon tumor cells, pilot screen (AID 823;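 active = cell viability at or below a set limit in both duplicate runs, the limit being the all-compound median minus 4 SD, cut at about 23% in these data, passing the limit was not always enough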;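 also: 0% = wells killed by 20 µM Hyamine and 100% = untreated DMSO cell wells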); conditions: HCT116 beta-catenin knockout viability, CellTiter-Glo, 60 h; at 10 µM; active compounds read low
[5] = viability of PTEN-null HCT116 cells – cell-based, HCT116 clonal line, CellTiter-Glo, pilot screen (AID 824;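 active = viability at or below 27.92% in each of two runs, the all-compound median minus 4 SD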;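 also: 0% = 20 µM Hyamine control and 100% = vehicle cell control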); conditions: HCT116 PTEN-deleted viability, 60 h, at 10 µM, active compounds read low
[6] = RAM pathway blockade in budding yeast – dse1pr::URA3 reporter, 5-FOA selection, pilot screen (AID 869;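 active = inhibition over a set limit, the all-compound mean plus 3 SD, in both replicate runs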;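 also: 0% = DMSO wells with no growth and 100% = 10 µM 1-NA-PP1 with full growth; RAM network block rescues cells from 5-FOA so hits raise OD615 growth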); conditions: S. cerevisiae dse1pr::URA3 5-FOA growth, OD615, 2 d; at 10 µM; active compounds read high; strain carries analog-sensitive mutant Cbk1 kinase
[7] = RAM signaling pathway blockade in yeast – S. cerevisiae, Pdr1DBD-CYC8 efflux-inhibited sensitized strain, primary screen (AID 1298;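 active = RAM network inhibition above 8.4% in each of two replicates, 3 SD over the compound average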;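 also: 0% = DMSO untreated cells without growth and 100% = 10 µM 1-NA-PP1 full growth; higher means more yeast growth rescued from 5-FOA killing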); conditions: S. cerevisiae cbk1-as DSE1-URA3 strain, 5-FOA growth OD615, 2 d; at 50 µM; active compounds read high

O=C1CC(c2ccccc2)C(C(=O)Nc2ccccc2F)N1 (stereo unspecified)
inactive: growth inhibition [1] -17.2% | growth inhibition [2] 2% | viability increase [3] -0.74% | viability [4] 104% | viability [5] 99.3% | inhibition [6] 0.81% | RAM network inhibition [7] 4.18%

Cn1nc(-c2ccc(Cl)cc2)c2cc(C(=O)N3CCCC3)sc21
inactive: growth inhibition [1] -8.92% | growth inhibition [2] -9.39% | viability increase [3] -2.97% | viability [4] 96.9% | viability [5] 85.7% | inhibition [6] 1.97% | RAM network inhibition [7] 3.39%

CCc1ccc(NS(=O)(=O)c2cc(OC)ccc2OC)cc1
inactive: growth inhibition [1] -3.06% | growth inhibition [2] -9.52% | viability increase [3] -3.77% | viability [4] 66.6% | viability [5] 58.3% | inhibition [6] 0.68% | RAM network inhibition [7] 1.9%

CCCC(=N)C1=C(O)CC(CC(C)SCC)CC1=O (stereo unspecified)
inactive: growth inhibition [1] -5.42% | growth inhibition [2] 5.29% | viability increase [3] -1.06% | viability [4] 97.5% | viability [5] 103% | inhibition [6] 0.49% | RAM network inhibition [7] -1.1%

COc1ccc(-c2nnc(SCC(=O)Nc3cc(F)ccc3C)o2)cc1
inactive: growth inhibition [1] -4.83% | growth inhibition [2] 4.39% | viability increase [3] 1.69% | viability [4] 101% | viability [5] 97.6% | inhibition [6] 2.44% | RAM network inhibition [7] 0.58%

COc1cc2c(cc1OC)C1=C(C#N)CN(C3CCCCC3)CN1CC2
inactive: growth inhibition [1] -11.3% | growth inhibition [2] 4.15% | viability increase [3] -3.47% | viability [4] 90% | viability [5] 81.1% | inhibition [6] 2.15% | RAM network inhibition [7] 3.92%

C=C1c2cc(CC)ccc2NC(=O)N1c1ccc(C)cc1
inactive: growth inhibition [1] -6.46% | growth inhibition [2] -2.23% | viability increase [3] 3.36% | viability [4] 97.9% | viability [5] 101% | inhibition [6] 0.37% | RAM network inhibition [7] 0.61%

CC1COC2C(O1)N(S(C)(=O)=O)CCN2S(C)(=O)=O (stereo unspecified)
inactive: growth inhibition [1] -7.71% | growth inhibition [2] -12.4% | viability increase [3] 0.34% | viability [4] 99.3% | viability [5] 101% | inhibition [6] 0.68% | RAM network inhibition [7] 2.6%

O=C(NC1CCCCC1)c1ccc(Br)o1
inactive: growth inhibition [1] -5.84% | growth inhibition [2] -1.68% | viability increase [3] -1.9% | viability [4] 102% | viability [5] 102% | inhibition [6] 0.915% | RAM network inhibition [7] 3.82%

O=C(O)Cn1ncc2c1-c1ccoc1CC2
inactive: growth inhibition [1] -0.31% | growth inhibition [2] 2.4% | viability increase [3] -0.14% | viability [4] 106% | viability [5] 96.6% | inhibition [6] 2.17% | RAM network inhibition [7] 0.47%

CC1Cc2nc(SCC(=O)N3CCOCC3)n(-c3ccccc3)c(=O)c2S1 (stereo unspecified)
inactive: growth inhibition [1] -10.7% | growth inhibition [2] -11.7% | viability increase [3] -0.68% | viability [4] 111% | viability [5] 104% | inhibition [6] 0.16% | RAM network inhibition [7] 0.95%

CCOCCCNC(=O)C(NC(=O)c1cnccn1)c1ccc(OC)cc1 (stereo unspecified)
inactive: growth inhibition [1] -8.29% | growth inhibition [2] -6.63% | viability increase [3] 1.76% | viability [4] 102% | viability [5] 95.7% | inhibition [6] 1.81% | RAM network inhibition [7] 2.15%

Cc1cc2c(cc(C(=O)N3CCC(C(=O)NC4CCCC4)CC3)n2Cc2c(F)cccc2Cl)o1
inactive: growth inhibition [1] -3.7% | growth inhibition [2] -5.26% | viability increase [3] -1.51% | viability [4] 62% | viability [5] 54.8% | inhibition [6] 0.72% | RAM network inhibition [7] 3.45%

Cc1cc(C)nc(NS(=O)(=O)c2ccc(NC(=O)CCCN3C(=O)c4ccccc4C3=O)cc2)n1
inactive: growth inhibition [1] -7.67% | growth inhibition [2] -0.225% | viability increase [3] -1% | viability [4] 99.6% | viability [5] 100% | inhibition [6] 0.735% | RAM network inhibition [7] 3.72%

Cc1n[nH]c(C)c1S(=O)(=O)N(CC(=O)NC1CCCC1)c1ccc(C(C)C)cc1
inactive: growth inhibition [1] -7.41% | growth inhibition [2] 9.02% | viability increase [3] -3.3% | viability [4] 80.3% | viability [5] 76.9% | inhibition [6] 0.63% | RAM network inhibition [7] 3.37%

CCCCCCN=CC1=C(O)C(C(=O)OC)C(C)(C)CC1=O (stereo unspecified)
inactive: growth inhibition [1] -10.1% | growth inhibition [2] -3.98% | viability increase [3] 1.15% | viability [4] 95.1% | viability [5] 95.3% | inhibition [6] 0.93% | RAM network inhibition [7] 0.11%

CCOc1ccc(C(=O)CCNC(Cc2cnc[nH]2)C(=O)O)cc1 (stereo unspecified)
inactive: growth inhibition [1] 5.56% | growth inhibition [2] 8.23% | viability increase [3] -2.31% | viability [4] 95.1% | viability [5] 92.7% | inhibition [6] 2.15% | RAM network inhibition [7] 4.96%

O=C(NCc1ccccn1)Nc1cccc(Cl)c1
inactive: growth inhibition [1] -14.7% | growth inhibition [2] -9.4% | viability increase [3] -2.22% | viability [4] 97.7% | viability [5] 94.5% | inhibition [6] 0.095% | RAM network inhibition [7] 2.46%
